Assay outcomes from PubChem BioAssay.
GPR7 antagonist = GPR7 receptor antagonists, primary screen, cell-based, fluorescence, single concentration; Neuropeptides B/W receptor type 1 (Homo sapiens), P48145; GPR7-expressing cells, fluorescence antagonist assay; inhibition, % at 4.4 µM; actives 1.1% (n = 290,000); in the data active = inhibition above about 16%, passing the limit was not always enough;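 note: cells stimulated with the agonist NPW; 0% = agonist with vehicle and 100% = vehicle without agonist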
Target sequence (P48145 whole entry, looked up): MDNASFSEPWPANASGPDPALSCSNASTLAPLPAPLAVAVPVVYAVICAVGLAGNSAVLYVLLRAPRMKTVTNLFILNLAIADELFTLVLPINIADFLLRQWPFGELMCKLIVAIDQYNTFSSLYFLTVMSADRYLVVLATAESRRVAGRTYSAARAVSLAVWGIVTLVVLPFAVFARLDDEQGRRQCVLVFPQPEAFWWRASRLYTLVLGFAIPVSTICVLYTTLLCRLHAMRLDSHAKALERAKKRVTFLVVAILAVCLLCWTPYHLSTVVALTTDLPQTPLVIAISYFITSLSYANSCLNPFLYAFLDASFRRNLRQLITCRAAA
HSF1 inh = HSF1 inhibitors in luciferase reporter cells, primary screen, cell-based, NIH3T3, luminescence. activity change, negative = inhibition, % at 7.5 µM (by protocol). NIH3T3-HGL HSE-luciferase, MG132-induced, luminescence 8 h; hits give low values. actives 0.77% (n = 300,000);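 active = more than half of replicate wells show activity change below -50%, luminescence cut by over half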;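 note: luciferase reports HSF-1 transcriptional activity via heat shock element; 0% = median of DMSO wells and -100% = zero luminescence signal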
Jurkat NFkB inh = inhibitors of induced NF-kB luciferase reporter, primary screen, TCR NF-kB activation inhibitor project, cell-based, luminescence, uHTS; Jurkat, PMA/ionomycin-induced NF-kB luciferase reporter; inhibition, % at 4 µM; actives 0.53% (n = 330,000); in the data active = inhibition above about 50%
HSF1 activator = HSF-1 activators, primary screen, NIH3T3-HGL cells, MG132 stress, luminescence, single point; NIH3T3-HGL HSF-1 luciferase reporter, 8 h; 100% = twice DMSO control signal; activation, % at 9 µM; actives 1.7% (n = 300,000); AID 504408, 2011;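 active = mean replicate activation of at least 50% with a set share of replicates each reaching 50%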;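 note: 0% = median of the neutral control wells and 100% = twice that signal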
697 NFkB inh = inhibitors of PMA/ionomycin-induced NF-kB reporter, 697 cells, primary screen, B-cell NF-kB inhibitor project, cell-based, luminescence, uHTS; 697 B-cell NF-kB luciferase reporter, 16 h; inhibition, % at 4 µM; actives 0.33% (n = 330,000); in the data active = inhibition above about 35%
T cruzi inh = inhibitors of intracellular T. cruzi growth, primary screen, luminescence, NIH3T3 host cells; AID 1885, 2009; T. cruzi beta-gal in NIH3T3, 90 h; actives 1.4% (n = 300,000); inhibition, % (no concentration beside the values);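 active = mean inhibition across valid replicates above about 55%, limit read from the data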;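 note: signal also drops with host cell toxicity which is not excluded here; 0% = plate median of DMSO wells and 100% = zero luminescence signal; higher percent means less beta-gal luminescence so fewer parasites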
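Material: NIH/3T3 host cells with β-galactosidase reporter T. cruzi; Input: 5,000 host fibroblasts per well; Medium: DMEM, 2% fetal bovine serum; Compound: 50 nL DMSO compound solution per well; Schedule: 3 h host attachment, then at least 90 h co-culture; Detection: luminescent β-galactosidase signal after 60 min lysis.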
Active calls of the source: *; x = no result given. A selection: hits, their analogues and other compounds. The true share with any hit is near 4.8%.

SMILES | GPR7 antagonist | HSF1 inh | Jurkat NFkB inh | HSF1 activator | 697 NFkB inh | T cruzi inh
Nc1c(-c2ccsc2)cnc2ncnn12 | -8 | 31 | 2 | 64* | 1 | -4
CC(=O)Nc1ccc(S(=O)(=O)NC2=C(N3CCN(c4ccc(F)cc4)CC3)C(=O)c3ccccc3C2=O)cc1 | 0 | 61 | -2 | 75* | -34 | -23
O=C(CSc1cccs1)Nc1ccc2ccccc2c1 | -5 | 29 | -53 | 57* | 3 | 4
CCN(CC)S(=O)(=O)c1ccc2c(c1)c(=O)c(C(=O)NCCN(C)CCc1ccccc1)cn2C | -6 | 4 | -12 | -9 | -6 | 56*
CCOC(=O)c1snc(-c2ccc(F)cc2)c1N | -12 | 18 | -74 | 59* | -15 | -13
O=C(CC1C(=O)NCCN1Cc1cccc(F)c1)NC1CCCCCC1 (stereo not given) | -5 | -5 | 11 | -15 | 3 | 5
CCOc1ccc(OCCC(=O)OCC(=O)Nc2ccc3c(c2)OCCO3)cc1 | x | -2 | 0 | -10 | 6 | -1
Nc1cccc2c1C(=O)N(CCOc1ccc(F)cc1)C2=O | -6 | 39 | -128 | 62* | -193 | 2
COc1ccc(CNC(=O)CN2C(=O)NC(C)(c3cccc(Br)c3)C2=O)cc1 (stereo not given) | -6 | 9 | -6 | -17 | -13 | 4
COc1cccc2sc(N(CCCN(C)C)C(=O)c3ccc(S(=O)(=O)N4CCc5ccccc5C4)cc3)nc12 | 7 | 0 | 2 | 1 | 10 | 47
COc1ccc(C(CNC(=O)c2ccc(NS(=O)(=O)c3ccc(F)cc3)cc2)N2CCOCC2)cc1 (stereo not given) | 0 | -1 | 13 | -3 | 3 | 4
COc1ccc(Cl)cc1NS(=O)(=O)c1cccc(C(=O)NCCCN2CCCC2=O)c1 | -11 | 2 | -26 | 3 | -5 | -3
COc1ccc(CC(=O)Nc2nc(-c3ccc(OC)c(OC)c3)cs2)cc1OC | -4 | 5 | -13 | 6 | -5 | 14
Cc1ccsc1/C=N/NC(=O)c1nnn(-c2nonc2N)c1CN(C)c1ccccc1 | -13 | -1 | -1 | -26 | -12 | 1
COc1cc(/C=C(\C#N)c2ccccn2)ccc1OCc1ccc(Cl)cc1 | -9 | 18 | -33 | 68* | 9 | 19
C=CCOc1ccc(/C=N/NC(=O)CN2CCOCC2)cc1OCC | -8 | -3 | -9 | 24 | -24 | 2
O=C1CC(c2ccc3c(c2)OCO3)c2cc3c(cc2N1)OCO3 (stereo not given) | 9 | 3 | 16 | 1 | 3 | -1
Cc1ccc(C(=O)OCC(=O)c2ccc(Cl)s2)s1 | -4 | 28 | -10 | 60* | -3 | -10
CCC(=O)NC(c1ccc(C)cc1)c1cc([N+](=O)[O-])c2cccnc2c1O (stereo not given) | -1 | -14 | x | -30 | x | 63*
CC(C)(C)c1cc(NCCCn2ccnc2)n2ncc(-c3ccc(Cl)cc3)c2n1 | 1 | 11 | -58 | 28 | -35 | 58*
CCc1ccc2c(CN3CCOCC3)cc(=O)oc2c1 | -5 | -4 | -17 | -23 | -21 | -9
CCNC(=O)NC(=O)c1csc([N+](=O)[O-])c1 | -5 | 1 | 20 | 11 | 20 | 59*
COc1ccc(Nc2cc(C)nc(NCc3ccccc3)n2)cc1 | 4 | -13 | 35 | -12 | -18 | 61*
Cc1cc(C(=O)CSc2nc3ccccc3[nH]2)c(C)n1CC1CCCO1 (stereo not given) | 27* | -54* | -77 | -61 | -176 | -47
CCC(C)N(C(=O)CSc1nnc(-c2cccs2)n1C1CC1)C1CCS(=O)(=O)C1 (stereo not given) | x | x | -1 | x | 4 | x
